The text below walks through data of PMC9095748 (The Journal of Biological Chemistry, 2022).

The target in data set [1] is T1, hGLP1R (Homo sapiens, UniProt P43220). Kind of data set: GLP1R internalization in hGLP1R-GFP transfected HepG2 cells. The settings on record: for GLP1R internalization: 50 μM, 1 h, hGLP1R-GFP transfected HepG2 cells. The class given is cell-based. Put shortly: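 HepG2 cells lipofected with hGLP1R-spark-GFP, then treated 1 h with test compound (50 µM), Ex-4 (20 nM, positive control) or DMSO. For antagonism, Ex-9 (300 nM) added 15 min before. Washed in PBS and formalin-fixed. Surface labelled with sulfo-NHS-biotin (1 mg/ml, 30 min, 4 °C), washed in 100 mM glycine, PFA-fixed, blocked in 1% BSA and stained with Texas-Red-avidin (5 µg/ml, 30 min). Internalization read by confocal microscopy.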
T1 sequence (P43220 24-463): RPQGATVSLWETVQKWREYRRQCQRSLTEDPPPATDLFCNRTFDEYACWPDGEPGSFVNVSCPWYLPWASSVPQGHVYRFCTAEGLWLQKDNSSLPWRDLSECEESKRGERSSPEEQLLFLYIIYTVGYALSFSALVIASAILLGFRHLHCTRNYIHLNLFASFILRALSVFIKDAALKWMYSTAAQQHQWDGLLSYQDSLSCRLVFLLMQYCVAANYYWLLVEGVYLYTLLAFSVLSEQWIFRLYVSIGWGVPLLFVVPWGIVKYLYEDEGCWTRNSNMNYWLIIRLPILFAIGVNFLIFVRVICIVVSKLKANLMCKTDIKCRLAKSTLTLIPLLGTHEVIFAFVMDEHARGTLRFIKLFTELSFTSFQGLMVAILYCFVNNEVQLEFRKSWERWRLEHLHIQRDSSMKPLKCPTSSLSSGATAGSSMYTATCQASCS

For another data set, the system named is TXNIP. Kind of data set: TXNIP protein expression, Western blot in INS-1 cells. The format is cell-based, rat. The following applies: PK2 30 min. Put shortly: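 INS-1 cells treated with test compound or DMSO vehicle for 30 min. Lysed in RIPA buffer with protease and phosphatase inhibitors, protein measured by BCA, and reduced at 95 °C for 5 min. Run on 4-10% SDS-PAGE and blotted to PVDF. Blocked in 5% BSA or milk, then probed with anti-TXNIP and HRP-conjugated secondary in TBST with 5% BSA.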
(In western blotting, separated proteins are transferred to a membrane and probed.)

Another data set deals with INS-1 cells. Description: Insulin secretion assay in INS-1 cells. The class given is cell-based, rat. The settings on record: high glucose 16.7 mM, 1.5 h. Put shortly:
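INS-1 cells seeded, then held 16 h in 5 mM glucose medium and 1.5 h in 2.5 mM glucose. Treated 1.5 h with test compound or DMSO vehicle at 16.7 mM glucose. Supernatant insulin measured by rat insulin ELISA and normalized to total protein. n = 3/group.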

The subject of the next data set is TXNIP promoter. Description: TXNIP promoter-luciferase activity assay in INS-1 cells. The format is cell-based, rat. The following applies: PK2 50 μM, 45 min, INS-1 cells transfected with TXNIP promoter-luciferase construct.
Data set [2] concerns the target T1, hGLP1R. Kind of data set: cAMP Glo assay in hGLP1R-transfected 293A cells. The class given is cell-based. Put shortly: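 293A cells transiently lipofected with hGLP1R at 70% confluency. Seeded 4 h later at 5×10^4 cells/well and left overnight. Treated 4 h with DMSO or test compound at 0.5, 10, 20, 100, 200, 300, 500, 1000 and 2000 nM. Cells lysed and cAMP read by cAMP-Glo luminescence. EC50 from curve fitting; n = 3/group.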

The test system of data set [3] is CREB phosphorylation at Ser133. Kind of data set: CREB phosphorylation, Western blot in HepG2 cells. The class given is cell-based, human. The following applies: PK2 50 μM, 1 hr, serum-starved HepG2 cells, vs DMSO.
Data set [4] is described as follows: Safety observation in BALB/c mice over 30 days of treatment. The class given is in vivo. The following applies: 25 mg/kg.
The nature of data set [5]: Pharmacokinetics after single oral dose in BALB/c mice. The format is in vivo. An outline of the steps:
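Male BALB/c mice (5-6 weeks, 25 ± 2 g) given a single oral dose of 25 mg/kg and killed at 5 min to 24 h. Plasma extracted with acetonitrile:methanol (1:1) and run on reverse-phase C18 HPLC at 28 °C. Mobile phase 0.1% TFA water/acetonitrile (40:60) at 1 ml/min, fluorescence detection (ex 350 nm, em 497 nm). Quantified from peak-area standard curve; PK parameters by standard methods.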

Another data set is described as follows: Solubility in DMSO. The class given is physicochemical.
In the next data set the test system is PKA. Kind of data set: PKA activity ELISA in hGLP1R transfected 293A cells. The format is cell-based, human. The following applies: PK2 50 μM, 45 min, vs DMSO. Put shortly: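 293A cells lipofected with hGLP1R-spark-GFP. After 48 h, seeded at 1.0×10^4 cells/well. Next day treated with test compound (50 μM) or DMSO for 45 min in serum-free medium. PKA activity read by an ELISA on immobilized PKA substrate, per the kit protocol.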

Data set [6] deals with STZ-induced diabetic mouse model. Kind of data set: STZ-induced diabetic mouse model. The class given is in vivo, BALB/c mice. An outline of the steps:
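Male BALB/c mice, 6-7 weeks old, acclimated 1 week, on chow. STZ 65 mg/kg in citrate buffer pH 4.0 given IP for 5 days after overnight fast. Test compound 25 mg/kg oral in CMC for 18 days, starting 3 days before or 1 day after STZ. Controls received 0.25% CMC with or without STZ. Tail-vein glucose taken on alternate days, body weight on random days. Pancreas sections stained for insulin/Ki67 and insulin/TUNEL; n ≥ 5/group.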

Data set [7] in a line: Tissue distribution after oral administration in mice. The class given is in vivo, BALB/c mice. The settings on record: 2 h after oral administration. An outline of the steps:
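Male BALB/c mice dosed orally at 25 mg/kg. Organs (pancreas, heart, brain, lung, spleen, kidney, liver) collected 2 h after dosing and homogenized. Extracted with acetonitrile:methanol (1:1) and run on reverse-phase C18 HPLC with 0.1% TFA water/acetonitrile (40:60) and fluorescence detection (ex 350 nm, em 497 nm). Quantified against a standard curve.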

The mark [8] stands for this setting: BALB/c mice, oral, single dose 25 mg/kg, plasma.
Where [9] appears, read: male, BALB/c, mouse, plasma, po, 25 mg/kg.

≈ marks a conversion by molar mass, not a printed value. Where “and” joins values, the source holds several entries; their conditions need not be identical. Equal values may be shown once.

The EC50 is the concentration needed to bring the measured effect to its halfway point. Read a high EC50 as a need for much substance. By AUC(0-t) is commonly meant the area under the concentration-time curve up to a stated or last time point. Broadly, the Cmax is the peak of the concentration-time curve. What is called Tmax is the time from dosing to the highest level. In general, half-life refers to how long it takes for the measured level to halve. By solubility is commonly meant the concentration that dissolves in the medium under given conditions. A lower solubility goes with little dissolved substance.

In the case of “6-((1-(4-methoxybenzyl)-1H-1,2,3-triazol-4-yl)methyl)-6H-indolo[2,3-b]quinoxaline [PK4]”, the GLP1R internalization result on hGLP1R [1] is “rapidly internalized GLP1R receptors”.
Regarding `O=[N+]([O-])c1ccc(Cn2cc(Cn3c4ccccc4c4nc5ccccc5nc43)nn2)cc1` [PK2, 6-((1-(4-nitrobenzyl)-1H-1,2,3-triazol-4-yl)methyl)-6H-indolo[2,3-b]quinoxaline], the TXNIP protein expression result with TXNIP is recorded as “downregulates TXNIP”. Besides, the “Increase in insulin secretion” value in the data set on INS-1 cells was 1.45 fold. Further, in the data set on TXNIP promoter, the TXNIP promoter activity result is reported as “attenuates TXNIP promoter activity”. This molecule also showed an EC50 at hGLP1R [2] of 43.7 nM. In addition, in data set [3], the “Increase in CREB phosphorylation at Ser133” value is on record as 1.7 fold. For the same molecule, in data set [4], the “Abnormal behavior or acute toxicity” value is given as “no abnormal behavior or acute toxicity was observed”. The “Plasma clearance (CL)” value in [5] (BALB/c mice, oral, single dose 25 mg/kg) came to 7.79 L/h. In data set [5] (setting [8]), the “AUMC (0-t)” value is given as 13,601.58 ng h/ml, the Area of last is 320.1451 ng·h/mL, the “Cl (Clearance)” value came out at 7.7875 L/h and the “K (Eliminatory rate constant)” value amounted to 0.2003 h⁻¹. Further, in data set [5] (BALB/c mice, oral, single dose 25 mg/kg, plasma, 25 mg/kg), the “VD (Apparent volume of distribution)” value was 38.88 L and 38.882 L. For the same molecule, in data set [5] (setting [9]), the area under the curve AUC(0-t) was 3210 ng·h/mL, the Cmax amounted to 787 ng/mL and the Tmax worked out at 1 h. Also, the half-life in data set [5] (male, BALB/c, mouse, plasma, po, 25 mg/kg, t1/2 (Elimination half life), BALB/c mice, single dose 25 mg/kg) was 4.8 h. The solubility in the data set “Solubility in DMSO” is 10000 µg/mL (≈ 23 mM). Also, the GLP1R internalization result at hGLP1R [1] is “rapidly internalized GLP1R receptors”. In the data set with PKA, the “Increment in PKA activity” value was 1.6 fold. For the same molecule, the “Recovery of serum insulin levels” value in [6] (PK2-treated groups, 25 mg/kg oral, end of study, vs STZ group) is reported as “up to 6 fold”. Also, in data set [6] (PK2 groups, Ki67 in insulin-positive islet cells), the “Enhancement of β-cell proliferation (Ki67)” value is listed as 1.7 fold. Also, the Pancreas weight entry in data set [6] (PK2 groups, at termination of the study) is “protection in pancreas weight”. In addition, the Body weight result in [6] (STZ mice, PK2 25 mg/kg oral, compared to STZ only) is “increased body weight”. The “Reduction of number of TUNEL-positive cells in pancreatic islets” value in [6] (both PK2 groups compared to STZ group) is given as 3 fold. Further, in data set [6] (pre-PK2 and post-PK2 groups compared to STZ, insulin immunohistochemistry), the “Preservation of β-cell mass” value is on record as 4 fold. Moreover, the “Islets area (H&E)” value in data set [6] (pre-PK2 and post-PK2 groups vs STZ group) is “significantly bigger islets area”. Besides, the “Reduction of plasma glucose levels” value in data set [6] (pre-PK2 and post-PK2 groups, 25 mg/kg oral, compared to STZ only) is 1.4 fold. Besides, in data set [7], the “Tissue distribution: brain” value is recorded as “A small amount of PK2 was detectable”; the “Tissue distribution: heart, lungs, and spleen” value is recorded as “no traces”; the “Tissue distribution: liver, kidney, and pancreas” value is recorded as “distributed highly”.
“Exendin (9–39) [Ex-9, reference compound]”: at hGLP1R [1] (Ex-9 300 nM for 15 min, then PK2 50 μM for 1 h, HepG2 cells), the “Effect of antagonist on PK2-mediated GLP1R internalization” value is “blocking PK2-mediated GLP1R internalization”.
On to `Cc1ccc(Cn2cc(Cn3c4ccccc4c4nc5ccccc5nc43)nn2)cc1` [PK3, 6-((1-(4-methylbenzyl)-1H-1,2,3-triazol-4-yl)methyl)-6H-indolo[2,3-b]quinoxaline], for which, on hGLP1R [1], the GLP1R internalization result is “rapidly internalized GLP1R receptors”.
